Assay results taken from ChEMBL document CHEMBL4689842, “EUbOPEN Chemogenomics Library wave 1” (2021).
Several values for one entry are separate records, joined by “and”; a condition that tells them apart may be missing. Equal entries are not always repeated.

Tested on: Fibroblast
Assay: Multiplex assay against human fibroblast
Assay type: toxicity, cell-based
Procedure, shortened: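 At seeding, live cells were stained with Hoechst33342, BioTracker Green Microtubule Cytoskeleton Dye, MitoTracker Red and Annexin V Alexa Fluor 680. After compound addition they were imaged on a CQ1 microscope at 37°C and 5% CO2, and CellPathfinder machine-learning gating sorted them into Hoechst high-intensity objects or normal cells, with normal cells further split into healthy, pyknosed or fragmented nuclei and pyknosed cells into mitotic or apoptotic. Tubulin, mitochondrial-mass and membrane-permeability phenotypes are given as per cents of cells with healthy nuclei.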

[1] = 12 h, 1 µM, compound concentration 1 uM, replicate 1
[2] = 12 h, 1 µM, compound concentration 1 uM, replicate 2
[3] = 12 h, 10 µM, compound concentration 10 uM, replicate 1
[4] = 12 h, 10 µM, compound concentration 10 uM, replicate 2
[5] = 24 h, 1 µM, compound concentration 1 uM, replicate 1
[6] = 24 h, 1 µM, compound concentration 1 uM, replicate 2
[7] = 24 h, 10 µM, compound concentration 10 uM, replicate 1
[8] = 24 h, 10 µM, compound concentration 10 uM, replicate 2
[9] = 48 h, 1 µM, compound concentration 1 uM, replicate 1
[10] = 48 h, 1 µM, compound concentration 1 uM, replicate 2
[11] = 48 h, 10 µM, compound concentration 10 uM, replicate 1
[12] = 48 h, 10 µM, compound concentration 10 uM, replicate 2

SMILES: Cc1ccc2c(c1)c1c(n2CCc2ccc(C)nc2)CCN(C)C1 [LATREPIRDINE]
- Population Apoptotic (%) [1]: 60%
- Population Fragmented Nuclei (%) [1]: 26%
- Population Healthy Nuclei (%) [1]: 55%
- Population Hoechst High Intensity Objects (%) [1]: 15%
- Population Membrane Permeable-Phenotype (%) [1]: 18%
- Population Mitochondria Different-Phenotype (%) [1]: 18%
- Population Mitotic Cells (%) [1]: 40%
- Population Normal (%) [1]: 84%
- Population Pyknosed Nuclei (%) [1]: 18%
- Population Tubulin-Different-Phenotype (%) [1]: 59%
- Total Cell Count [1]: 127
- Population Apoptotic (%) [2]: 100%
- Population Fragmented Nuclei (%) [2]: 27%
- Population Healthy Nuclei (%) [2]: 67%
- Population Hoechst High Intensity Objects (%) [2]: 16%
- Population Membrane Permeable-Phenotype (%) [2]: 5%
- Population Mitochondria Different-Phenotype (%) [2]: 27%
- Population Mitotic Cells (%) [2]: 0%
- Population Normal (%) [2]: 83%
- Population Pyknosed Nuclei (%) [2]: 4%
- Population Tubulin-Different-Phenotype (%) [2]: 27%
- Total Cell Count [2]: 61
- Population Apoptotic (%) [3]: 55%
- Population Fragmented Nuclei (%) [3]: 29%
- Population Healthy Nuclei (%) [3]: 47%
- Population Hoechst High Intensity Objects (%) [3]: 15%
- Population Membrane Permeable-Phenotype (%) [3]: 3%
- Population Mitochondria Different-Phenotype (%) [3]: 30%
- Population Mitotic Cells (%) [3]: 44%
- Population Normal (%) [3]: 84%
- Population Pyknosed Nuclei (%) [3]: 23%
- Population Tubulin-Different-Phenotype (%) [3]: 88%
- Total Cell Count [3]: 148
- Population Apoptotic (%) [4]: 88%
- Population Fragmented Nuclei (%) [4]: 7%
- Population Healthy Nuclei (%) [4]: 65%
- Population Hoechst High Intensity Objects (%) [4]: 8%
- Population Membrane Permeable-Phenotype (%) [4]: 42%
- Population Mitochondria Different-Phenotype (%) [4]: 100%
- Population Mitotic Cells (%) [4]: 11%
- Population Normal (%) [4]: 91%
- Population Pyknosed Nuclei (%) [4]: 26%
- Population Tubulin-Different-Phenotype (%) [4]: 100%
- Total Cell Count [4]: 103
- Population Apoptotic (%) [5]: 60%
- Population Fragmented Nuclei (%) [5]: 27%
- Population Healthy Nuclei (%) [5]: 59%
- Population Hoechst High Intensity Objects (%) [5]: 16%
- Population Membrane Permeable-Phenotype (%) [5]: 22%
- Population Mitochondria Different-Phenotype (%) [5]: 14%
- Population Mitotic Cells (%) [5]: 40%
- Population Normal (%) [5]: 83%
- Population Pyknosed Nuclei (%) [5]: 12%
- Population Tubulin-Different-Phenotype (%) [5]: 61%
- Total Cell Count [5]: 140
- Population Apoptotic (%) [6]: 55%
- Population Fragmented Nuclei (%) [6]: 23%
- Population Healthy Nuclei (%) [6]: 67%
- Population Hoechst High Intensity Objects (%) [6]: 13%
- Population Membrane Permeable-Phenotype (%) [6]: 10%
- Population Mitochondria Different-Phenotype (%) [6]: 27%
- Population Mitotic Cells (%) [6]: 44%
- Population Normal (%) [6]: 86%
- Population Pyknosed Nuclei (%) [6]: 8%
- Population Tubulin-Different-Phenotype (%) [6]: 14%
- Total Cell Count [6]: 74
- Population Apoptotic (%) [7]: 55%
- Population Fragmented Nuclei (%) [7]: 33%
- Population Healthy Nuclei (%) [7]: 51%
- Population Hoechst High Intensity Objects (%) [7]: 28%
- Population Membrane Permeable-Phenotype (%) [7]: 10%
- Population Mitochondria Different-Phenotype (%) [7]: 37%
- Population Mitotic Cells (%) [7]: 45%
- Population Normal (%) [7]: 71%
- Population Pyknosed Nuclei (%) [7]: 14%
- Population Tubulin-Different-Phenotype (%) [7]: 82%
- Total Cell Count [7]: 189
- Population Apoptotic (%) [8]: 76%
- Population Fragmented Nuclei (%) [8]: 4%
- Population Healthy Nuclei (%) [8]: 56%
- Population Hoechst High Intensity Objects (%) [8]: 4%
- Population Membrane Permeable-Phenotype (%) [8]: 56%
- Population Mitochondria Different-Phenotype (%) [8]: 100%
- Population Mitotic Cells (%) [8]: 24%
- Population Normal (%) [8]: 95%
- Population Pyknosed Nuclei (%) [8]: 38%
- Population Tubulin-Different-Phenotype (%) [8]: 100%
- Total Cell Count [8]: 119
- Population Apoptotic (%) [9]: 88%
- Population Fragmented Nuclei (%) [9]: 36%
- Population Healthy Nuclei (%) [9]: 55%
- Population Hoechst High Intensity Objects (%) [9]: 23%
- Population Membrane Permeable-Phenotype (%) [9]: 13%
- Population Mitotic Cells (%) [9]: 11%
- Population Normal (%) [9]: 76%
- Population Pyknosed Nuclei (%) [9]: 8%
- Population Tubulin-Different-Phenotype (%) [9]: 42%
- Total Cell Count [9]: 140
- Population Apoptotic (%) [10]: 100%
- Population Fragmented Nuclei (%) [10]: 53%
- Population Healthy Nuclei (%) [10]: 43%
- Population Hoechst High Intensity Objects (%) [10]: 44%
- Population Membrane Permeable-Phenotype (%) [10]: 22%
- Population Mitochondria Different-Phenotype (%) [10]: 6%
- Population Mitotic Cells (%) [10]: 0%
- Population Normal (%) [10]: 55%
- Population Pyknosed Nuclei (%) [10]: 3%
- Population Tubulin-Different-Phenotype (%) [10]: 56%
- Total Cell Count [10]: 206
- Population Fragmented Nuclei (%) [11]: 40%
- Population Healthy Nuclei (%) [11]: 56%
- Population Hoechst High Intensity Objects (%) [11]: 31%
- Population Membrane Permeable-Phenotype (%) [11]: 7%
- Population Mitochondria Different-Phenotype (%) [11]: 21%
- Population Normal (%) [11]: 68%
- Population Pyknosed Nuclei (%) [11]: 3%
- Population Tubulin-Different-Phenotype (%) [11]: 80%
- Total Cell Count [11]: 208
- Population Apoptotic (%) [12]: 100%
- Population Fragmented Nuclei (%) [12]: 34%
- Population Healthy Nuclei (%) [12]: 64%
- Population Hoechst High Intensity Objects (%) [12]: 25%
- Population Membrane Permeable-Phenotype (%) [12]: 14%
- Population Mitochondria Different-Phenotype (%) [12]: 9%
- Population Mitotic Cells (%) [12]: 0%
- Population Normal (%) [12]: 74%
- Population Pyknosed Nuclei (%) [12]: 2%
- Population Tubulin-Different-Phenotype (%) [12]: 79%
- Total Cell Count [12]: 134

SMILES: C[C@]1(O)C[C@@H](c2nc(-c3ccc4ccc(-c5ccccc5)nc4c3)c3c(N)nccn32)C1 [LINSITINIB]
- Population Apoptotic (%) [1]: 56% and 93%
- Population Fragmented Nuclei (%) [1]: 43% and 32%
- Population Healthy Nuclei (%) [1]: 44% and 50%
- Population Hoechst High Intensity Objects (%) [1]: 18% and 12%
- Population Membrane Permeable-Phenotype (%) [1]: 13% and 8%
- Population Mitochondria Different-Phenotype (%) [1]: 1%
- Population Normal (%) [1]: 81% and 87%
- Population Pyknosed Nuclei (%) [1]: 11% and 17%
- Total Cell Count [1]: 345 and 206
- Population Apoptotic (%) [2]: 40% and 66%
- Population Fragmented Nuclei (%) [2]: 56% and 76%
- Population Healthy Nuclei (%) [2]: 31% and 18%
- Population Hoechst High Intensity Objects (%) [2]: 45% and 43%
- Population Membrane Permeable-Phenotype (%) [2]: 0% and 9%
- Population Mitotic Cells (%) [2]: 60% and 33%
- Population Normal (%) [2]: 54% and 56%
- Population Pyknosed Nuclei (%) [2]: 12% and 5%
- Total Cell Count [2]: 75 and 105
- Population Apoptotic (%) [5]: 52% and 80%
- Population Fragmented Nuclei (%) [5]: 47% and 33%
- Population Healthy Nuclei (%) [5]: 44% and 51%
- Population Hoechst High Intensity Objects (%) [5]: 22% and 12%
- Population Membrane Permeable-Phenotype (%) [5]: 9%
- Population Mitochondria Different-Phenotype (%) [5]: 2% and 4%
- Population Mitotic Cells (%) [5]: 47% and 20%
- Population Normal (%) [5]: 77% and 87%
- Population Pyknosed Nuclei (%) [5]: 8% and 14%
- Total Cell Count [5]: 364 and 202
- Population Apoptotic (%) [6]: 50%
- Population Fragmented Nuclei (%) [6]: 58% and 75%
- Population Healthy Nuclei (%) [6]: 37% and 21%
- Population Hoechst High Intensity Objects (%) [6]: 33% and 52%
- Population Membrane Permeable-Phenotype (%) [6]: 21% and 18%
- Population Mitotic Cells (%) [6]: 50%
- Population Normal (%) [6]: 66% and 47%
- Population Pyknosed Nuclei (%) [6]: 3%
- Total Cell Count [6]: 77 and 109
